Data taken from ChEMBL document CHEMBL3085664, “Structure-activity relationship of imidazopyridinium analogues as antagonists of neuropeptide s receptor” (J Med Chem, 2013).

Experiments:
[1] = target: T1, Neuropeptide S receptor (Homo sapiens, UniProt Q6W5P4); assay: Antagonist activity at neuropeptide S receptor (unknown origin) assessed as cAMP level by cell based assay; format: functional
T1 sequence (Q6W5P4 whole entry): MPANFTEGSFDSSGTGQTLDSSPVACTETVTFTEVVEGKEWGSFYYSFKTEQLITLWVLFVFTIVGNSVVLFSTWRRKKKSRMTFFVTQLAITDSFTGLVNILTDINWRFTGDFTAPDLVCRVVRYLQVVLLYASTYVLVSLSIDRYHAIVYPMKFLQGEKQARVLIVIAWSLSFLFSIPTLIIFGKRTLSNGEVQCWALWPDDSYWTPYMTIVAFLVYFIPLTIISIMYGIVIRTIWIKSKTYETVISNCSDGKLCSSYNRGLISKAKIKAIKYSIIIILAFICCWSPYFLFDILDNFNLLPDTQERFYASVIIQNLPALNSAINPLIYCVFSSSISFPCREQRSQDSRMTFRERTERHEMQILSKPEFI
Procedure, shortened: (§1)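 CHO cells stably expressing NPSR, 1800 cells/well in 1536-well format, seeded overnight at 37°C in medium without Geneticin. Stimulation buffer (PBS, 0.1% BSA, 0.05% Tween-20, 500µM Ro 20-1724, EC80 NPS) was added for 30 min at 37°C. cAMP was read by HTRF (d2-cAMP/cryptate anti-cAMP in lysis buffer, 30 min). IC50 is the mean with SD of two independent experiments, each run in duplicate.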

[2] = target: T1, Neuropeptide S receptor; assay: Displacement of [125I]Tyr10-NPS from neuropeptide S receptor (unknown origin)
Procedure, shortened: (§2)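 Whole CHO cells stably expressing human NPSR at 90–95% confluency in 24-well plates. Cells were incubated with 0.15 nM [125I]Y10-NPS plus increasing compound or unlabeled NPS in DMEM/0.1% BSA, 20°C, 1.5 hr. Nonspecific binding was defined with 1 µM unlabeled human NPS. Cells were washed, lysed in 1 N NaOH and counted by liquid scintillation. IC50 from one experiment in duplicate.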

[3] = target: T1, Neuropeptide S receptor; assay: Antagonist activity at neuropeptide S receptor (unknown origin) assessed as intracellular calcium level by cell based assay; format: functional
Procedure, shortened: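 CHO cells stably expressing NPSR were seeded at 2000 cells/well and incubated overnight at 37 °C, 5% CO2. They were loaded with no-wash calcium dye for 1 h, then preincubated with compound in DMSO for 10 min. Stimulation used NPS at EC80 in PBS/0.1% BSA/0.05% Tween-20 with 500 µM Ro 20-1724. Kinetic fluorescence was read at 1 Hz: 6 s baseline, then 4 min. IC50 is the mean ± SD of two independent experiments, each in duplicate.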

[4] = target: T1, Neuropeptide S receptor; assay: Antagonist activity at neuropeptide S receptor (unknown origin) expressed in CHO cells assessed as inhibition of NPS-induced calcium mobilization after 10 mins by fluorescence assay; format: functional, cell-based
Procedure, shortened: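 CHO-NPSR cells, 2000/well in 1536-well plates, incubated overnight, then loaded with no-wash calcium dye for 1 h at 37°C. Compound in DMSO was added for 10 min. Baseline fluorescence was recorded 6 s at 1 Hz, then EC80 NPS in stimulation buffer was added and recording continued 4 min at 1 Hz on a kinetic reader. IC50 is the mean with SD of two independent experiments in duplicate.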

[5] = target: T1, Neuropeptide S receptor; assay: Antagonist activity at neuropeptide S receptor (unknown origin) expressed in CHO cells assessed as cAMP level after 30 mins by […] assay; format: functional, cell-based; procedure, shortened: as §1
[6] = target: T1, Neuropeptide S receptor; assay: Antagonist activity at neuropeptide S receptor (unknown origin) expressed in CHO cells assessed as inhibition of NPS-induced ERK activation after 20 mins by HTRF assay; format: cell-based
[7] = target: T2, Neuropeptide S receptor (Homo sapiens) (UniProt Q6W5P4); assay: Antagonist activity at neuropeptide S receptor (unknown origin) expressed in CHO cells assessed as inhibition of NPS-induced ERK activation at 50 uM after 20 mins by HTRF assay relative to control; format: cell-based
T2 sequence (whole entry): T1 sequence (Q6W5P4 whole entry)

[8] = target: T1, Neuropeptide S receptor; assay: Displacement of [125I]Tyr10-NPS from human neuropeptide S receptor expressed in CHO cells after 1.5 hrs by liquid scintillation counting; format: cell-based; procedure, shortened: as §2
[9] = Metabolic stability in mouse liver microsomes assessed as compound remaining after 60 mins in presence NADPH; format: ADME, Microsome; conditions: read-out: Stability
Procedure, shortened: (§3)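 Compound was incubated with mouse liver microsomes, and percent parent remaining was determined at 15, 30 and 60 min. Values are means from a single experiment run in duplicate.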

[10] = Metabolic stability in mouse liver microsomes assessed as compound remaining after 15 mins in presence NADPH; format: ADME, Microsome; conditions: read-out: Stability; procedure, shortened: as §3
[11] = Metabolic stability in mouse liver microsomes assessed as compound remaining after 60 mins in absence NADPH; format: ADME, Microsome; conditions: read-out: Stability; procedure, shortened: as §3
[12] = Metabolic stability in mouse liver microsomes assessed as compound remaining after 30 mins in absence NADPH; format: ADME, Microsome; conditions: read-out: Stability; procedure, shortened: as §3
[13] = Metabolic stability in mouse liver microsomes assessed as compound remaining after 30 mins in presence NADPH; format: ADME, Microsome; conditions: read-out: Stability; procedure, shortened: as §3
[14] = Metabolic stability in mouse liver microsomes assessed as compound remaining after 15 mins in absence NADPH; format: ADME, Microsome; conditions: read-out: Stability; procedure, shortened: as §3

| SMILES | IC50 ([4]; read-out: IC50) [nM] | IC50 ([5]; read-out: IC50) [nM] | other results |
| --- | --- | --- | --- |
| COc1ccc(C2c3c(ccc4ccccc34)OC3N=CN(CCN4CCOCC4)C(=N)C32)cc1OC (stereo not given) | – | – | IC50 [1]: 4900 nM; IC50 [2]: 190 nM; IC50 [3]: 1400 nM |
| C[n+]1cc(C(O)(c2ccccc2)c2ccccc2)n2ccccc21.O=C([O-])C(F)(F)F | – | – | IC50 ([4]; cho): Not Active |
| O=C(NCc1ccccc1)N1CCN2C(=O)OC(c3ccccc3)(c3ccccc3)C2C1 (stereo not given) | – | – | IC50 [3]: 26 nM |
| Cc1c(C(O)(c2ccccc2)c2ccccc2)n2ccccc2[n+]1C.O=C([O-])C(F)(F)F | – | – | IC50 ([4]; cho): Not Active |
| c1ccc(P(c2ccccc2)c2cnc3ccccn23)cc1 | 35000 | – | IC50 ([5]; cho): Not Active |
| Cc1c(P(=S)(c2ccccc2)c2ccccc2)n2ccccc2[n+]1C/C=C/c1ccc(Cl)cc1 | 2.2 | 120 | – |
| Cc1c(P(=S)(c2ccccc2)c2ccccc2)n2ccccc2[n+]1CCc1ccccc1 | 73 | 2100 | IC50 [6]: 16 nM |
| O=P(c1ccccc1)(c1ccccc1)c1cnc2ccccn12 | – | – | IC50 ([4]; cho): Not Active |
| S=P(c1ccccc1)(c1ccccc1)c1cnc2ccccn12 | 4030 | 63000 | inhibition [7]: < 50% |
| Cc1c(P(=S)(c2ccccc2)c2ccccc2)n2ccccc2[n+]1CCCCCc1ccccc1 | 13 | 710 | IC50 [6]: 6.2 nM |
| Cc1c(P(=S)(c2ccccc2)c2ccccc2)n2ccccc2[n+]1Cc1ccccc1 | 32 | 1300 | IC50 [6]: 16 nM |
| Cc1ccc(/C=C/C[n+]2c(C)c(P(=S)(c3ccccc3)c3ccccc3)n3ccccc32)cc1 | 9 | 330 | – |
| OC(c1ccccc1)(c1ccccc1)c1cnc2ccccn12 | – | – | IC50 ([4]; cho): Not Active |
| Cc1c(P(=S)(c2ccccc2)c2ccccc2)n2ccccc2[n+]1C/C=C/c1ccccc1Cl | 3.4 | 94 | – |
| Cn1cc(P(=S)(c2ccccc2)c2ccccc2)c2ccccc21 | 7300 | – | IC50 ([5]; cho): Not Active |
| C[n+]1cc(P(=S)(c2ccccc2)c2ccccc2)n2ccccc21 | 2500 | 39000 | inhibition [7]: < 50% |

| SMILES | IC50 ([4]; read-out: IC50) [nM] | IC50 ([5]; read-out: IC50) [nM] | other results |
| --- | --- | --- | --- |
| Cc1c(P(=S)(c2ccccc2)c2ccccc2)n2ccccc2[n+]1C/C=C/c1cccc(Br)c1 | 23 | 670 | – |
| Cc1c(P(=S)(c2ccccc2)c2ccccc2)n2ccccc2[n+]1C/C=C/c1cccc(Cl)c1 | 9.2 | 220 | – |
| Cc1c(P(=S)(c2ccccc2)c2ccccc2)n2ccccc2[n+]1C/C=C/c1ccc2ccccc2c1 | 64 | 1300 | – |
| Cc1nc2ccccn2c1P(=S)(c1ccccc1)c1ccccc1 | 1000 | 18000 | IC50 [6]: 9.1 nM |
| CCC(C)(CCN1CCOCC1)N(Cc1cc2ccccc2n(C)c1=O)C(=O)C1CCCCC1 (stereo not given) | 55 | 1.2 | IC50 [6]: 11 nM; IC50 [2]: 1.3 nM; IC50 [8]: 6.7 nM; remaining at 1 h [9]: 0%; remaining at 0.25 h [10]: 0%; remaining at 1 h [11]: 94%; remaining at 0.5 h [12]: 97%; remaining at 0.5 h [13]: 0%; remaining at 0.25 h [14]: 103% |
| Cc1c(P(=S)(c2ccccc2)c2ccccc2)n2ccccc2[n+]1CCCc1ccccc1 | < 0.5 | 110 | – |
| Cc1c(P(=S)(c2ccccc2)c2ccccc2)n2ccccc2[n+]1CCCCc1ccccc1 | < 0.5 | 940 | IC50 [6]: 15 nM |
| Cc1nc2ccccn2c1C(O)(c1ccccc1)c1ccccc1 | – | – | IC50 ([4]; cho): Not Active |
| Cc1c(P(=S)(c2ccccc2)c2ccccc2)n2ccccc2[n+]1C/C=C/c1ccc(Br)cc1 | 5.7 | 170 | – |
| Cc1c(P(=S)(c2ccccc2)c2ccccc2)n2ccccc2[n+]1C/C=C/c1ccc(C(F)(F)F)cc1 | 4.5 | 400 | – |
| Cc1c(P(=S)(c2ccccc2)c2ccccc2)n2ccccc2[n+]1C/C=C/c1ccc(F)c(Br)c1 | 45 | 840 | – |
| O=C1c2ccccc2C(=O)C1(c1ccccc1)N1CCN(Cc2ccccc2)CC1 | – | – | IC50 [3]: 27 nM |
| Cc1c(P(=S)(c2ccccc2)c2ccccc2)n2ccccc2[n+]1C/C=C/c1ccc(F)cc1 | 3.4 | 71 | – |
| Cc1nc2ccccn2c1P(=O)(c1ccccc1)c1ccccc1 | 27000 | – | IC50 ([5]; cho): Not Active |
| COc1cccc(/C=C/C[n+]2c(C)c(P(=S)(c3ccccc3)c3ccccc3)n3ccccc32)c1 | 3.2 | 110 | – |
| Cc1c(P(=S)(c2ccccc2)c2ccccc2)c2ccccc2n1C | 2800 | – | inhibition [7]: < 50%; IC50 ([5]; cho): Not Active |
